Experimental findings from ChEMBL document CHEMBL2434956, “Investigating the selectivity of metalloenzyme inhibitors” (J Med Chem, 2013) are described below.

For one assay, the species on record is Homo sapiens. The assay is described as follows: Binding affinity to ferritin (unknown origin) assessed as removal of ferric ion at 1 mM measured for 1 hr by UV-vis spectrophotometric analysis.
A further assay deals with Trypsin (Homo sapiens) (UniProt P07477+P07478+P35030). The assay is described as follows: Inhibition of TPCK-treated trypsin (unknown origin) at 10 uM preincubated for 10 mins prior to substrate addition measured for 30 mins by spectrophotometric analysis. In kind it is protein assay. Put shortly:
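Commercial colorimetric kit run per manufacturer; TPCK-treated trypsin (100 mU) in kit buffer, inhibitor at 10 µM; enzyme and inhibitor preincubated 10 min at room temperature before substrate addition.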

Assay [1] concerns the target T1, Tyrosinase (Agaricus bisporus) (UniProt O42713).
T1 sequence (whole entry): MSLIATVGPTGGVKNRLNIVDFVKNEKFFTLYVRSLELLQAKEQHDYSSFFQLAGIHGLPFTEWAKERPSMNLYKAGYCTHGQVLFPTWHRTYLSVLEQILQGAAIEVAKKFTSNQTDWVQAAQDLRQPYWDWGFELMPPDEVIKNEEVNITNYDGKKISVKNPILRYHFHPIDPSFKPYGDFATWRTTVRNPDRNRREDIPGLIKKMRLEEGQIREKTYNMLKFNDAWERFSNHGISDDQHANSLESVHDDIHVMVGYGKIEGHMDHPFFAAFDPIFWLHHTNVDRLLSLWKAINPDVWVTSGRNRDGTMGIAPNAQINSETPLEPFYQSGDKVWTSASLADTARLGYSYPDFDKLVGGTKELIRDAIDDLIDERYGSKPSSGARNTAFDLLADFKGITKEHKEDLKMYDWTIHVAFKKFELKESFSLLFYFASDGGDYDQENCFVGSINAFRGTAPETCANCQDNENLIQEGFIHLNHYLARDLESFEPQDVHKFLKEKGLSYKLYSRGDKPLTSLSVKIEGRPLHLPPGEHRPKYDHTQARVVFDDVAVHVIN
The assay is described as follows: Inhibition of mushroom tyrosinase assessed as L-DOPA conversion to melanin at 10 uM preincubated for 10 mins prior to substrate addition measured after 10 mins by spectrophotometric analysis. A digest of the protocol:
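Mushroom tyrosinase (30 U) in 10 mM NaH₂PO₄ pH 6.8 with 10 µM inhibitor, 10 min at room temperature; background A475 taken, L-DOPA (0.5 mM) added, A475 read again after 10 min and background subtracted. No-inhibitor wells set as 100% activity. Triplicate assays, triplicate wells; mean ± SD.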

Assay [2] has as its target T2, Macrophage metalloelastase (Homo sapiens, UniProt P39900). The assay is described as follows: Inhibition of human recombinant MMP-12 using Mca-Pro-Leu-Gly-Leu-Dpa-Ala-Arg-NH2.AcOH as substrate at 10 uM preincubated for 30 mins prior to substrate addition measured for 30 mins by fluorescence assay relative to control. Put shortly:
(§1)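 Human recombinant MMP-2 (1.16 U) or MMP-12 (0.007 U) in 50 mM HEPES, 10 mM CaCl₂, 0.05% Brij-35, pH 7.5, preincubated with inhibitor 30 min at 37 °C; 4 µM OmniMMP peptide then added. Fluorescence rise (ex 320/em 400 nm) over 30 min, as percent of no-inhibitor wells. Triplicate assays, triplicate wells; mean ± SD.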
Target sequence in this assay (P39900 106-470 limits assumed): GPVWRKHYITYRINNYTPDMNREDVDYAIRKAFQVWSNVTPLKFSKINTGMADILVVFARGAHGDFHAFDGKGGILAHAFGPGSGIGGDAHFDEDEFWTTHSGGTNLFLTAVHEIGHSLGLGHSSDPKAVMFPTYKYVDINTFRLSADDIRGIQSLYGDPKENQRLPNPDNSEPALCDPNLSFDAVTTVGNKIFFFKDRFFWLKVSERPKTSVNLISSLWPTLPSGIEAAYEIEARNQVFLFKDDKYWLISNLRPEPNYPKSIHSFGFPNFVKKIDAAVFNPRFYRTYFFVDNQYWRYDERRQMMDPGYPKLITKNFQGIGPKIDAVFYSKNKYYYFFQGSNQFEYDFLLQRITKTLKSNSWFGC

Assay [3] deals with T3, 72 kDa type IV collagenase (Homo sapiens, UniProt P08253). The assay is described as follows: Inhibition of human recombinant MMP-2 using Mca-Pro-Leu-Gly-Leu-Dpa-Ala-Arg-NH2.AcOH as substrate at 10 uM preincubated for 30 mins prior to substrate addition measured for 30 mins by fluorescence assay relative to control. Put shortly: as §1
Target sequence in this assay (P08253 110-660 limits assumed): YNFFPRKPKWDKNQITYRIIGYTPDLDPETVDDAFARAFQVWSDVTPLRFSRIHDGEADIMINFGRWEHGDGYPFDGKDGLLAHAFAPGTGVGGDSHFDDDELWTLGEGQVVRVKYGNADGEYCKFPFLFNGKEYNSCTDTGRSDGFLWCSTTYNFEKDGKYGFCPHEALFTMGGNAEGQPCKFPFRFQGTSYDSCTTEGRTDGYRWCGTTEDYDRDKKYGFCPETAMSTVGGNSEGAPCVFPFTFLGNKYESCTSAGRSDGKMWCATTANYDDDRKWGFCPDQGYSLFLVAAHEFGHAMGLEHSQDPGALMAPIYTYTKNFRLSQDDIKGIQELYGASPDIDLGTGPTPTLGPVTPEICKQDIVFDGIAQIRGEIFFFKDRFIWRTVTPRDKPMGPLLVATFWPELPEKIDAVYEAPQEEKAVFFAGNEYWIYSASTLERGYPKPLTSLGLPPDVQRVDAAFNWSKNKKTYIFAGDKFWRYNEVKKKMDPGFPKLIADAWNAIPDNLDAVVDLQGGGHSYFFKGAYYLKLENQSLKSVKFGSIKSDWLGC
The target in assay [4] is Histone deacetylase 2 (Homo sapiens) (UniProt Q92769). The settings on record: at 10 µM.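 Also: fluorescence readout of HDAC2 deacetylase activity, compound preincubated with HDAC2 5 min before substrate, signal read after 30 min.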
Sequence of Histone deacetylase 2 (Homo sapiens) (Q92769 whole entry): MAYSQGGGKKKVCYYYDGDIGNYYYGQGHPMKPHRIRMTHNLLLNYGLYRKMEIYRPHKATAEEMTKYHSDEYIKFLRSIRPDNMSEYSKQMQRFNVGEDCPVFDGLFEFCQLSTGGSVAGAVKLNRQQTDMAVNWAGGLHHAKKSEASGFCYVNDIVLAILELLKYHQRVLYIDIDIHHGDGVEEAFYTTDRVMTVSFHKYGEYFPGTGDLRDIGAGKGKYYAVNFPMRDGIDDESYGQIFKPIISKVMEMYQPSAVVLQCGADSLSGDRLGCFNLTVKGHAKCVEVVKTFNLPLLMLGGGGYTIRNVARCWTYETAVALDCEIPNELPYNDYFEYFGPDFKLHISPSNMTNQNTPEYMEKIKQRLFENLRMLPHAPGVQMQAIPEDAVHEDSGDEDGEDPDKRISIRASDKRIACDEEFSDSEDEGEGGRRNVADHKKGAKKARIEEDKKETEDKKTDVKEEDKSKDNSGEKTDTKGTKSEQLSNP
The target in assay [5] is Angiotensin-converting enzyme (Homo sapiens) (UniProt P12821). The assay is described as follows: Inhibition of human recombinant ACE/CD143 somatic form using Mca-Pro-Leu-Gly-Leu-Dpa-Ala-Arg-NH2.AcOH as substrate at 10 uM preincubated for 10 mins prior to substrate addition measured for 30 mins by spectrophotometric analysis. A digest of the protocol:
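Human recombinant somatic ACE/CD143 (20 ng) in 50 mM MES pH 6.5 with inhibitor at 10 µM, preincubated 10 min at 37 °C; OmniMMP fluorogenic peptide (4 µM) then added. Fluorescence (ex 320/em 400 nm) read over 30 min. Data normalized to uninhibited enzyme; triplicate assays, each inhibitor in triplicate; mean ± SD.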

A short description of assay [6]: Inhibition of MMP (unknown origin). Set-up: species or system Homo sapiens.
Assay [7] has as its target Matrix metalloproteinase-9 (Homo sapiens, UniProt P14780). The assay is described as follows: Inhibition of MMP-9 (unknown origin).
The target of assay [8] is T3, 72 kDa type IV collagenase. The assay is described as follows: Inhibition of human recombinant MMP-2 using Mca-Pro-Leu-Gly-Leu-Dpa-Ala-Arg-NH2.AcOH as substrate preincubated for 30 mins prior to substrate addition measured for 30 mins by fluorescence assay. A digest of the protocol: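 Human recombinant MMP-2 (1.16 U) in 50 mM HEPES, 10 mM CaCl₂, 0.05% Brij-35, pH 7.5, is preincubated with inhibitor at 37 °C for 30 min. 4 µM OmniMMP substrate then starts the reaction. Fluorescence (ex 320/em 400 nm) is followed for 30 min. Activity is the fluorescence increase relative to no-inhibitor wells, as a percentage. Three assays, each in triplicate; mean ± SD.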
Target sequence in this assay (P08253 whole entry): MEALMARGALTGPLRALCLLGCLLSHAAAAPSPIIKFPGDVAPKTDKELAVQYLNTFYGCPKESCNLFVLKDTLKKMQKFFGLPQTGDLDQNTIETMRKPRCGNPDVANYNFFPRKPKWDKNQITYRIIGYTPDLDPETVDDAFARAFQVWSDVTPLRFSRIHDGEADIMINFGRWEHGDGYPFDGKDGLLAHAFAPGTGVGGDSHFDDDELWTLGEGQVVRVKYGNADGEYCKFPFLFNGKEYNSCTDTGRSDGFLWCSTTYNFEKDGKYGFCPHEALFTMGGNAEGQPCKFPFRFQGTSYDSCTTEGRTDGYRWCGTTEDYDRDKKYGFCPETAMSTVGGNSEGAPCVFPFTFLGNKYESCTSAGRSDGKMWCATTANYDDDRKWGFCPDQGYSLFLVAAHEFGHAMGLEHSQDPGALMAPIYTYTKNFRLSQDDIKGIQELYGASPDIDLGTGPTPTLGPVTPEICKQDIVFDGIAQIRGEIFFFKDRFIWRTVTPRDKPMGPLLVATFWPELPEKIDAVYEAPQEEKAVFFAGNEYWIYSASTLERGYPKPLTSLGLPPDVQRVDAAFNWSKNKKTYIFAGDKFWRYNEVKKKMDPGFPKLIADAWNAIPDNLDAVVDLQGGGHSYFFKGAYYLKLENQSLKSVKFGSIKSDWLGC

The target of assay [9] is T2, Macrophage metalloelastase. The assay is described as follows: Inhibition of human recombinant MMP-12 using Mca-Pro-Leu-Gly-Leu-Dpa-Ala-Arg-NH2.AcOH as substrate preincubated for 30 mins prior to substrate addition measured for 30 mins by fluorescence assay. A digest of the protocol:
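Human recombinant MMP-12 (0.007 U) was preincubated with inhibitor at 37 °C for 30 min in 50 mM HEPES, 10 mM CaCl₂, 0.05% Brij-35, pH 7.5. OmniMMP substrate was then added, and fluorescence (ex 320/em 400 nm) was followed for 30 min. Activity is the fluorescence increase relative to no-inhibitor wells (set to 100%). Triplicate assays, each with triplicate inhibitor wells; mean ± SD.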
Target sequence in this assay (P39900 whole entry): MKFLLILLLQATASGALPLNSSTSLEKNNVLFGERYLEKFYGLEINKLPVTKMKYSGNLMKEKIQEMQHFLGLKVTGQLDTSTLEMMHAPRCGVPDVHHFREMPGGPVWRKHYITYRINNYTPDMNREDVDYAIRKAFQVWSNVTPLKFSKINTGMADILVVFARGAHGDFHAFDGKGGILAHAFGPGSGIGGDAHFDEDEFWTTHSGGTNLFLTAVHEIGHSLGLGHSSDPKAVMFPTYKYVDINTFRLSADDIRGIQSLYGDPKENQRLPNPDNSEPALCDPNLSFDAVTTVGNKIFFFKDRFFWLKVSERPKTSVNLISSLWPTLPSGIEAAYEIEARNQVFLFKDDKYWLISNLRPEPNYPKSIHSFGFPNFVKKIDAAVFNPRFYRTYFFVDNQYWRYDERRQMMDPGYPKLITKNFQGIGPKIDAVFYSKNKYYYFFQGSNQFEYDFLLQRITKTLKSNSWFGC

The source made the active and inactive calls. The rule behind the calls is not given here.

Sequence of Angiotensin-converting enzyme (Homo sapiens) (P12821 whole entry): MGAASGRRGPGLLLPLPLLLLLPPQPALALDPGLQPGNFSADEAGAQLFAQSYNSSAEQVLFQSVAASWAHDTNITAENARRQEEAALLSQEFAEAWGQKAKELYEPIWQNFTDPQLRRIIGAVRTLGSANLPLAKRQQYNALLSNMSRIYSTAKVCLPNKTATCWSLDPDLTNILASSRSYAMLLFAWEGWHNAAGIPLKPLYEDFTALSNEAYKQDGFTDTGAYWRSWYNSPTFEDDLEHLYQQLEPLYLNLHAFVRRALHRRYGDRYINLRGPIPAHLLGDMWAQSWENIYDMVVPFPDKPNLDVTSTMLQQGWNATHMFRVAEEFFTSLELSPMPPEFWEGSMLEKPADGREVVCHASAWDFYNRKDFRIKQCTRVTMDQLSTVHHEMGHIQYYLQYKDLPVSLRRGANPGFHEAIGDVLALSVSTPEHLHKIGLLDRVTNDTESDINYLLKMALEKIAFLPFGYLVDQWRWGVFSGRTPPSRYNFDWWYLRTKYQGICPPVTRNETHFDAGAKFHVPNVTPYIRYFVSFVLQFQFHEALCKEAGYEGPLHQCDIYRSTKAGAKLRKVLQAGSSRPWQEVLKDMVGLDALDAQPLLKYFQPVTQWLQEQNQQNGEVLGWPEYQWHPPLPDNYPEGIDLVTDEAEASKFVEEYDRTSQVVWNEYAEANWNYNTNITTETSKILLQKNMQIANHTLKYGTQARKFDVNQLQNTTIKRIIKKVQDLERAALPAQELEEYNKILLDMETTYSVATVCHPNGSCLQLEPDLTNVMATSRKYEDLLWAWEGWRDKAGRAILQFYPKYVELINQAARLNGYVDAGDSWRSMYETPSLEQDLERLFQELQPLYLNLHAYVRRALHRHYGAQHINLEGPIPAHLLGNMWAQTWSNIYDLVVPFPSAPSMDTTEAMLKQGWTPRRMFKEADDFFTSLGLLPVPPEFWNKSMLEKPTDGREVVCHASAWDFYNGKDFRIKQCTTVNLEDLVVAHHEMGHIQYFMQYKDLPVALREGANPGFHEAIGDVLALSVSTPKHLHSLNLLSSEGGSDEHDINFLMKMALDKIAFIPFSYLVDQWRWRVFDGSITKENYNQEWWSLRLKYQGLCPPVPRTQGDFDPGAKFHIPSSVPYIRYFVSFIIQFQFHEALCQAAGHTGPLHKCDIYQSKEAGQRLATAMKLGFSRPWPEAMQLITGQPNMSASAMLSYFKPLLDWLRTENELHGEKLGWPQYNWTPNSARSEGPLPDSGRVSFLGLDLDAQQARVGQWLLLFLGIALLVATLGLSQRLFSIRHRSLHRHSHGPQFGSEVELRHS
Sequence of Matrix metalloproteinase-9 (P14780 whole entry): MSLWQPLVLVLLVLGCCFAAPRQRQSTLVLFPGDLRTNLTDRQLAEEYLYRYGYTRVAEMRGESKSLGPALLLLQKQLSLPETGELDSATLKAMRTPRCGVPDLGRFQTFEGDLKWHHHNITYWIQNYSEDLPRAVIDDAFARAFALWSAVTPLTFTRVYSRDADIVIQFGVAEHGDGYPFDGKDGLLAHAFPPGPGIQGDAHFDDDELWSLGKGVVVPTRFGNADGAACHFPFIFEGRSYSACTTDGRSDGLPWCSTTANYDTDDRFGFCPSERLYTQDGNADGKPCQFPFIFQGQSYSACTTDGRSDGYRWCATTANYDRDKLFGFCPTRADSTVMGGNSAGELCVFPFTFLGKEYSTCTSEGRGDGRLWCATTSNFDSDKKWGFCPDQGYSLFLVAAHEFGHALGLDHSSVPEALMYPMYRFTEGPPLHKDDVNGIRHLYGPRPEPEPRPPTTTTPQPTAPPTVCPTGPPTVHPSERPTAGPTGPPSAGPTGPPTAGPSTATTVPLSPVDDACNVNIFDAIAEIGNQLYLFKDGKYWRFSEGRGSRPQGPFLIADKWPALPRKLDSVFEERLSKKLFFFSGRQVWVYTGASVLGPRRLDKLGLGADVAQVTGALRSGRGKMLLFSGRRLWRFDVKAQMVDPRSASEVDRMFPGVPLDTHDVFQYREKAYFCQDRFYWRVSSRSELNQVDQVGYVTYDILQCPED

Usually inhibition stands for the change of the read-out against control, counted positive when it falls. In the case of `CC(=O)N(O)CCCCCNC(=O)CCC(=O)N(O)CCCCCNC(=O)CCC(=O)N(O)CCCCCN`, the result in the assay listed under Homo sapiens was Active. Further, the inhibition result (at Trypsin (Homo sapiens); in assay [1]; in assay [4]) was “inactive” throughout. The inhibition result in assay [2] and in assay [3] was “Active” in each case.
As for `CC(=O)Nc1nnc(S(N)(=O)=O)s1`, the inhibition result (on Trypsin (Homo sapiens); in assay [1]; in assay [4]) was “inactive” throughout. Further, the inhibition result in [2] and in assay [3] was “Active” throughout.
Broadly, the IC50 is the midpoint of a concentration-inhibition curve. For `COc1ccc(S(=O)(=O)N(Cc2cccnc2)[C@@H](C(=O)NO)C(C)C)cc1` [CGS-27023A], the inhibition result (at Trypsin (Homo sapiens); in assay [1]; in assay [4]) was “inactive” in each case. Also, the inhibition entry in assay [5] was “Active”. The inhibition in [2] and in assay [3] was 95% in each case. Further, the IC50 in [6] stood at 8 nM.
`O=C(CCCCCCC(=O)Nc1ccccc1)NO`: the inhibition entry (at Trypsin (Homo sapiens); in [1]) was “inactive” in each case. Moreover, the inhibition result in assay [5] is “Active”. Also, the inhibition in assay [2] and in assay [3] was less than 25% throughout.
Regarding `O=C(/C=C/c1ccc(Cl)cc1Cl)NO`, the inhibition result (on Trypsin (Homo sapiens); in [1]) was “inactive” in each case. For the same compound, the inhibition in assay [2] and in assay [3] was less than 25% throughout. Also, the inhibition result in assay [4] is “Active”.
On to `Cc1nc(C(=O)NCc2ccc(F)cc2)c(O)c(=O)[nH]1`, for which the inhibition entry (on Trypsin (Homo sapiens); in assay [1]; in assay [4]) was “inactive” in each case. In addition, the inhibition result in [2] was “Active”. In assay [3], the inhibition is 50%.
`O=C(O)[C@H](Cc1ccccc1)NS(=O)(=O)c1ccc(-c2ccccc2)cc1`: the inhibition entry (on Trypsin (Homo sapiens); in assay [1]; in assay [5]; in assay [4]) was “inactive” each time. Moreover, the inhibition entry in assay [2] and in assay [3] was “Active” in each case. Besides, the concentration for half-maximal inhibition (IC50) in [7] was determined as 310 nM; in assay [8] it was 240 nM.
`O=C(NCc1ccc(-c2ccccc2)cc1)c1cccc(=O)n1O`: the inhibition entry (on Trypsin (Homo sapiens); in assay [1]; in assay [4]) was “inactive” in each case. Besides, the inhibition result in assay [5] was “Active”. Also, the inhibition in assay [2] was 100%; in assay [3], 80%. Moreover, the half-maximal inhibitory concentration (IC50) in [9] turned out to be 18 nM.
Take `CC(c1cc2ccccc2s1)N(O)C(N)=O` (centres undefined): the inhibition result (at Trypsin (Homo sapiens); in assay [1]; in assay [4]) was “inactive” each time. Moreover, the inhibition result in assay [2] and in [3] was “Active” in each case.
As for `C[C@H](CS)C(=O)N1CCC[C@H]1C(=O)O`, the inhibition entry (at Trypsin (Homo sapiens); in [1]; in [4]) was “inactive” in each case. Also, the inhibition result in assay [2] is “Active”. Further, the inhibition in assay [3] is less than 10%.
Consider `CC(/C=C/C(=O)NO)=C\[C@@H](C)C(=O)c1ccc(N(C)C)cc1`, for which the inhibition result in assay [4] was “Active”.
